Measurements from ChEMBL document CHEMBL5030509, “A Crowding Barrier to Protein Inhibition in Colloidal Aggregates” (J Med Chem, 2021).
The source made the active and inactive calls. The calls are words filed in the database; no cut-off is given here.

Legend:
[1] = system: Bacteria; experiment: Inhibition of bacterial AmpC beta-lactamase at 5 uM preincubated for 1 min followed by CENTA chromogenic substrate addition by spectrophotometric method relative to control
In short: (§1)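 AmpC β-lactamase mixed with colloidal aggregator in 50 mM KPi pH 7 at room temperature, mixed by pipetting, incubated 30 s–15 min. Then 70 μM CENTA added and absorbance followed at 405 nm for 150 s. % activity is the initial rate relative to an aggregator-free control. T90 is the incubation time to reach 10% activity.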

[2] = system: Bacteria; experiment: Inhibition of bacterial AmpC beta-lactamase at 5 uM preincubated for 2 mins followed by CENTA chromogenic substrate addition by spectrophotometric method relative to control; in short: as §1
[3] = system: Bacteria; experiment: Inhibition of bacterial AmpC beta-lactamase at 10 uM using 10 nM of enzyme preincubated for 30 sec followed by CENTA chromogenic substrate addition by spectrophotometric assay relative to control; in short: as §1
[4] = target: T1, Malate dehydrogenase, mitochondrial (Homo sapiens) (UniProt P40926); experiment: Inhibition of malate dehydrogenase (unknown origin) assessed as time to reach 90% inhibition pretreated with 50 mM KPi for 15 mins followed by nicotinamide adenine dinucleotide addition measured every 150 sec by spectrophotometric method; details: dose 5.0 mM, in the assay text read “5 mM KPi” for “50 mM KPi”
T1 sequence (whole entry): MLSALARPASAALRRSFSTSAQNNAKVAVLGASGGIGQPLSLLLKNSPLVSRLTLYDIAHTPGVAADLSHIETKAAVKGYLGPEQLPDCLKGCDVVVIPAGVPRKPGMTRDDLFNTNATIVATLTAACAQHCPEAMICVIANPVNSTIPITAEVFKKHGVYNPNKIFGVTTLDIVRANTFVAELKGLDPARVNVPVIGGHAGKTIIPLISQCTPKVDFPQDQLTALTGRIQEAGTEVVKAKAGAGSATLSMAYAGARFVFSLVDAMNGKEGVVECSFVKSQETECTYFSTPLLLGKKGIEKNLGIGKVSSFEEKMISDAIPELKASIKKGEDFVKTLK
In short: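 Porcine heart MDH mixed with colloidal aggregator in 50 mM KPi pH 7 at room temperature, incubated 30 s–15 min. Reaction started with 200 μM NADH and 200 μM oxaloacetic acid, followed at 340 nm for 150 s. Initial rate relative to an aggregator-free control gives % activity. T90 is the incubation time to 10% activity.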

[5] = system: Bacteria; experiment: Inhibition of bacterial AmpC beta-lactamase at 10 uM using 2 nM of enzyme preincubated for 30 sec followed by CENTA chromogenic substrate addition by spectrophotometric assay relative to control; in short: as §1
[6] = target: T1, Malate dehydrogenase, mitochondrial (Homo sapiens); experiment: Inhibition of preloaded MDH (unknown origin) preincubated for 30 sec in absence of preloaded AmpC
In short: (§2)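 Porcine heart MDH assay: 200 μM nicotinamide adenine dinucleotide plus 200 μM oxaloacetate, read at 340 nm for 150 s, in 50 mM KPi pH 7 at room temperature. For preloading, the aggregator was first incubated 5 min with AmpC, then MDH was added and incubated for varying times. % activity is relative to an aggregator-free control.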

[7] = system: Bacteria; experiment: Inhibition of bacterial AmpC beta-lactamase assessed as time reach to 90% inhibition in absence of preloaded MDH
In short: (§3)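 AmpC activity with 70 μM CENTA, read at 405 nm for 150 s, in 50 mM KPi pH 7 at room temperature. For preloading, the aggregator was incubated 5 min with MDH before AmpC was added and incubated for varying times. % activity is relative to an aggregator-free rate control. T90 is the time to 10% activity.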

[8] = system: Bacteria; experiment: Inhibition of bacterial AmpC beta-lactamase preincubated for 30 sec in presence of preloaded MDH relative to control; details: concentration not given here; in short: as §3
[9] = system: Bacteria; experiment: Inhibition of bacterial AmpC beta-lactamase at 5 uM preincubated for 5 min followed by CENTA chromogenic substrate addition by spectrophotometric method relative to control; in short: as §1
[10] = system: Escherichia coli; experiment: Inhibition of Escherichia coli beta galactosidase using ortho-nitrophenyl-beta-galactoside as substrate
In short: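 E. coli β-galactosidase (overproducer) mixed with colloidal aggregator in 50 mM KPi pH 7, incubated 30 s–15 min at room temperature; reaction started with 300 μM ortho-nitrophenyl-β-galactoside and followed at 320 nm for 150 s. Initial rate divided by that of an aggregator-free control gives % activity.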

[11] = system: Bacteria; experiment: Inhibition of bacterial AmpC beta-lactamase at 10 uM of 10 nM of enzyme preincubated for 5 min followed by CENTA chromogenic substrate addition by spectrophotometric assay relative to control; set-up: scale not given: the % may be the effect or the level left; in short: as §1
[12] = system: Bacteria; experiment: Inhibition of bacterial AmpC beta-lactamase assessed as time reach to 90% inhibition in presence of preloaded MDH; in short: as §3
[13] = system: Bacteria; experiment: Inhibition of bacterial AmpC beta-lactamase at 10 uM using 2 nM of enzyme preincubated for 5 mins followed by CENTA chromogenic substrate addition by spectrophotometric assay relative to control; in short: as §1
[14] = system: Bacteria; experiment: Inhibition of bacterial AmpC beta-lactamase preincubated for 30 sec in absence of preloaded MDH relative to control; details: concentration not given here; in short: as §3
[15] = target: T1, Malate dehydrogenase, mitochondrial (Homo sapiens); experiment: Inhibition of preloaded MDH (unknown origin) preincubated for 30 sec in presence of preloaded AmpC; in short: as §2

inhibition [1]: 40%
inhibition [2]: 80%
inhibition [3]: 40%
TIME [4]: > 0.25 h
inhibition [5]: 67%
inhibition [6]: Active
TIME [7]: 0.0167 h
inhibition [8]: 45%
inhibition [9]: 100%
inhibition [10]: Active
Activity [11]: 20%
TIME [12]: 0.0833 h
inhibition [13]: 100%
inhibition [14]: 80%
inhibition [15]: Active
Structure (SMILES): CNC(=O)c1cc(Oc2ccc(NC(=O)Nc3ccc(Cl)c(C(F)(F)F)c3)cc2)ccn1
